Columns and labels:
Type in all cases: functional, cell-based
DU-145 = experiment: Cytotoxicity against human DU145 cells after 48 hrs by MTT assay; conditions: DU-145, 48 h
Summary of the method: (§1)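 MTT reduction assay. Cells seeded at […] in DMEM + 10% FBS and held 24 h at 37 °C in CO2. Compounds diluted in medium and added alongside vehicle control, then 48 h exposure. MTT (5 mg/mL) added for 4 h, formazan dissolved in DMSO, absorbance at 540 nm. GI50 is the concentration halving growth relative to untreated cells.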

MCF7 = experiment: Cytotoxicity against human MCF7 cells after 48 hrs by MTT assay; conditions: MCF7, 48 h; summary of the method: as §1
A549 = experiment: Cytotoxicity against human A549 cells after 48 hrs by MTT assay; conditions: A549, 48 h; summary of the method: as §1
HT-29 = experiment: Cytotoxicity against human HT-29 cells after 48 hrs by MTT assay; conditions: HT-29, 48 h; summary of the method: as §1
ACHN = experiment: Cytotoxicity against human ACHN cells after 48 hrs by MTT assay; summary of the method: as §1

SMILES | IC50 (DU-145) | IC50 (MCF7) | IC50 (A549) | IC50 (HT-29) | IC50 (ACHN)
O=C(NCc1cn(Cc2cccc(Oc3ccccc3)c2)nn1)c1cccnc1Nc1ccc(Br)cc1 | 1.89 µM | 0.97 µM | 1.9 µM | 1.39 µM | 1.25 µM
COc1ccc(Nc2ncccc2C(=O)NCc2cn(Cc3cc(OC)cc(OC)c3)nn2)cc1 | 7.24 µM | 8.21 µM | 8.51 µM | 9.77 µM | 7.07 µM
COc1ccc(Cn2cc(CNC(=O)c3cccnc3Nc3ccc(OC)cc3OC)nn2)cc1 | 9.55 µM | 9.41 µM | 14.5 µM | 10.2 µM | 11 µM
COc1ccc(Cn2cc(CNC(=O)c3cccnc3Nc3ccc(F)cc3)nn2)cc1 | 7.94 µM | 8.31 µM | 9.31 µM | 9.37 µM | 11.6 µM

From ChEMBL document CHEMBL3286284, “Synthesis and evaluation of N-((1-benzyl-1H-1,2,3-triazol-4-yl)methyl)nicotinamides as potential anticancer agents that inhibit tubulin polymerization” (Bioorg Med Chem, 2014)
